Measurements reported in ChEMBL document CHEMBL1146966, “Beta'-hydroxy-alpha,beta-unsaturated ketones: a new pharmacophore for the design of anticancer drugs” (2006).

How the values were obtained:
Assay type in all cases: functional
[1] = tested on: A2780; assay: Antiproliferative activity against A2780 cell line after 48 hrs by SRB assay; conditions: Homo sapiens, A2780, 48 h
In short: (§1)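 Human solid tumor cells exposed 48 h to compound in duplicate at five tenfold dilutions, top final concentration 100 µM (DMSO stock at 400× that; controls got matching DMSO). Cells precipitated with ice-cold 50% TCA, fixed 60 min at 4 °C, stained by SRB, OD read at 490 nm. Percentage growth from OD at start versus end of exposure, corrected for medium-only background. GI50 = concentration giving PG +50 (NCI protocol); means of two to four experiments.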

[2] = tested on: SW1573; assay: Antiproliferative activity against SW1573 cell line after 48 hrs by SRB assay; conditions: Homo sapiens, SW1573, 48 h; in short: as §1
[3] = tested on: WiDr; assay: Antiproliferative activity against WiDr cell line after 48 hrs by SRB assay; conditions: Homo sapiens; in short: as §1

GI50 [1] | GI50 [2] | Compound | GI50 [3]
21 µM | 30 µM | CC(=O)/C=C/C1CCCCC1 | 23 µM
20 µM | 31 µM | CC(C)C/C=C/C(=O)c1ccccc1 | 22 µM
2.6 µM | 13 µM | CC(C)CC(O)CC(=O)/C=C\c1ccccc1 (stereo not drawn) | 16 µM
21 µM | 33 µM | CC(C)C/C=C(/C(=O)c1ccccc1)c1ccccc1 | 21 µM
3.9 µM | 12 µM | Cc1ccc(/C=C\C(=O)CC(O)CC(C)C)cc1 (stereo not drawn) | 15 µM
3.3 µM | 4.3 µM | O=C(/C=C/c1ccccc1)CC(O)c1ccccc1 (stereo not drawn) | 14 µM
91 µM | 79 µM | CCCCCC/C=C/C(C)=O | 56 µM
5.5 µM | 11 µM | CC(C)CC(O)C(C)C(=O)/C=C\c1ccc(Br)cc1 (stereo not drawn) | 12 µM
9.9 µM | 26 µM | CC(C)(C)/C=C/C(=O)CC(O)C(C)(C)C (stereo not drawn) | 59 µM
18 µM | 24 µM | CC(C)C/C=C(\CO)C(=O)c1ccccc1 | 19 µM
1.8 µM | 3.1 µM | O=C(/C=C/C1CCCCC1)CC(O)C1CCCCC1 (stereo not drawn) | 2.9 µM
16 µM | 30 µM | O=C(/C=C/CCCCCCCCCCBr)CC(O)CCCCCCCCCCBr (stereo not drawn) | 32 µM
17 µM | 27 µM | CC(C)C/C=C/C(=O)CC(O)CC(C)C (stereo not drawn) | 21 µM
26 µM | 25 µM | CCCCCC/C=C/C(=O)CC(O)CCCCCC (stereo not drawn) | 31 µM
> 100 µM | > 100 µM | C/C(=C\CC(C)C)C(=O)c1ccccc1 | > 100 µM
28 µM | 36 µM | C/C(=C\C1CCCCC1)C(=O)c1ccccc1 | 41 µM
